Compound activity (PubChem)
The list is not random: actives were taken first. Their share in the collection is about 2.2%.
DNA FID counter – displaces DNA intercalator in HCV helicase counter-screen; 0.17% of 290,000 active; DNA fluorescent intercalator displacement, fluorescence; inhibition, % at 7.9 µM; in the data active = inhibition above about 37%;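 also: 0% = vehicle and 100% = reference compound; higher means more ethidium bromide displaced from hairpin DNA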
NS3 helicase inh – HCV NS3 helicase inhibition | NS3 helicase DNA unwinding, Cy5 molecular beacon fluorescence | inhibition, % at 10.9 µM | 0.56% of 290,000 active | AID 1800;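 active = inhibition above the mean of all tested compounds plus 3 SD, set per campaign, cut at about 35% in these data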;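 also: 0% = DMSO wells and 100% = thioflavine S control wells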
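assay system = NS3 helicase fragment of HCV | buffer or medium = MOPS pH 6.5, MgCl2, DTT, Tween20, BSA | timing = 60 min unwinding reaction at 25 °C after ATP addition | signal = Cy5 beacon fluorescence read at start and 1 h | read-out basis = % inhibition of unwinding | control set = low DMSO, high thioflavine S at 110 µM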
DAGLB inhibitor – diacylglycerol lipase beta (human) inhibition; Q8NCG7; 0.059% of 340,000 active; inhibition, % at 5.17 µM; HEK293T DAGLB membrane lysate, EnzChek fluorogenic substrate; AID 504411; in the data active = inhibition above about 34%;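 also: 0% = enzyme with vehicle and 100% = wells lacking enzyme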
HCV core dimer – blocks dimerization of HCV core protein. TR-FRET GST/Flag-core106 dimerization, 1536-well. inhibition, % at 5 µM. 0.33% of 300,000 active. AID 1899;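 active = inhibition above the mean of all tested compounds plus 3 SD, set per screening campaign, cut at about 45% in these data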
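test system = GST/Flag-tagged HCV core106 proteins | probe or stimulus = Eu donor and XL665 acceptor anti-tag antibodies | times = compound-protein-antibody incubation 4 h at 22.5 °C | signal = TR-FRET, excitation 340 nm, emission 617 and 671 nm | measure = percent inhibition of core106 dimerization signal | controls = wells lacking GST-core106 and wells with excess unlabelled core106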
GRK2 inh – inhibitors of human GRK2 displacing RNA aptamer. P25098. bead flow cytometry, FAM-aptamer displacement from GRK2. inhibition of aptamer binding, % at 10 µM. 0.59% of 330,000 active;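 active = inhibition of aptamer binding above 40%, roughly 3 SD of noise, on plates passing a quality check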;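 also: median bead fluorescence of bound FAM aptamer so fluorescent compounds give negative values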
Target sequence (P25098 whole entry, looked up): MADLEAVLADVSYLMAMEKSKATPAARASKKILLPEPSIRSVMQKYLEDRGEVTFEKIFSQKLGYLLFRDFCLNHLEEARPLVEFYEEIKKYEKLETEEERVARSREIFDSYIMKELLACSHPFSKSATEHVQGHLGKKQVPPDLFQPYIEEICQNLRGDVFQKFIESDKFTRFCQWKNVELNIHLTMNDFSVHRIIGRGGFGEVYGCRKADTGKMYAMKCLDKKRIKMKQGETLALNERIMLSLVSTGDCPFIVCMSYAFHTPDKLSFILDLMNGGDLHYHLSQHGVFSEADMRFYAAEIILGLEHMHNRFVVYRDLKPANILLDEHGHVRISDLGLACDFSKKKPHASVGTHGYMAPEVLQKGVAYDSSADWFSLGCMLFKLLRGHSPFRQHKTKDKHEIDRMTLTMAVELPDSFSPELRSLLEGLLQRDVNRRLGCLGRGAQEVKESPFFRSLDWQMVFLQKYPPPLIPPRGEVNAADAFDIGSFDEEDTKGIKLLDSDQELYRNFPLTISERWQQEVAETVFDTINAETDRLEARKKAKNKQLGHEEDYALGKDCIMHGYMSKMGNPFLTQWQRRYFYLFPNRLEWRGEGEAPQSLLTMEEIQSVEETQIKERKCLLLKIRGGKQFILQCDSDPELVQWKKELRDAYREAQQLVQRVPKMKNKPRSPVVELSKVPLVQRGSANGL
GPR7 antagonist – human neuropeptides B/W receptor 1 antagonism; inhibition, % at 4.4 µM; 1.1% of 290,000 active; P48145; GPR7-expressing cells, fluorescence antagonist assay; in the data active = inhibition above about 16%, passing the limit was not always enough;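 also: cells stimulated with the agonist NPW; 0% = agonist with vehicle and 100% = vehicle without agonist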
GPR7 antag cf – human GPR7 antagonism, confirmation assay. 52% of 2,400 active. shares compounds with GPR7 antagonist. GPR7-expressing cells, calcium fluorescence antagonist mode. inhibition, % at 4.4 µM; in the data active = inhibition above about 24%;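 also: stimulated with the GPR7 agonist NPW; 0% = agonist plus vehicle and 100% = vehicle alone without agonist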
MCHR1 antagonist – counter-screen for GPR7 antagonists: antagonists of human MCHR1; shares compounds with GPR7 antagonist; MCHR1-expressing cells, fluorescence antagonist assay; inhibition, % at 4.4 µM; 62% of 2,400 active; in the data active = inhibition above about 22%;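 also: 0% = vehicle with agonist and 100% = vehicle without agonist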
An asterisk follows results filed as active; x = no result given.

SMILES | DNA FID counter | NS3 helicase inh | DAGLB inhibitor | HCV core dimer | GRK2 inh | GPR7 antagonist | GPR7 antag cf | MCHR1 antagonist
COc1ccc(CCN2C(=S)N(C)C(=O)C2CC(=O)Nc2ccc(F)cc2)cc1 (centres undefined) | -8 | -8 | x | -9 | 0 | -4 | x | x
COc1cccc(CC2(CO)CCCN(Cc3c(C)cc(C)cc3-n3cccn3)C2)c1 (centres undefined) | 10 | -17 | -1 | 6 | 0 | x | x | 9
COc1cccc(Cn2cccc(NC(=O)Nc3cccc(C#N)c3)c2=O)c1 | -8 | 16 | x | 0 | 3 | 27* | 26* | 67*
CC1(C)CC(=O)c2c(O)cc(OCC(=O)Nc3ccc(S(N)(=O)=O)cc3)cc2O1 | -25 | -6 | -1 | 8 | 3 | -4 | x | x
COc1ccccc1CC(=O)N1CCN(c2cccc(C(F)(F)F)c2)CC1 | -37 | 8 | -3 | 6 | 0 | 26* | 38* | 38*
O=C(ON=C1CCN(c2ccc([N+](=O)[O-])cc2)CC1)c1ccccc1 | -9 | -8 | 0 | 8 | 0 | 7 | x | x
CCn1cc(C(=O)N2CCN(c3ccc(OC)cc3)CC2)c2cc(OC)c(OC)cc2c1=O | -28 | 3 | -2 | 2 | 2 | 39* | -14 | -8
O=C1CSC(=S)N1/N=C/c1c(F)cccc1F | -10 | 8 | 0 | 3 | 0 | -10 | x | x
CCCC(CCC)C(=O)Nc1ccc2c(c1)N(C(=O)CN1CCN(C)CC1)c1ccccc1CC2 | 49* | -56 | 3 | -12 | 0 | 58* | 39* | 22*
COc1ccccc1OCC(O)Cn1c(=N)n(Cc2ccccc2)c2ccccc21 (centres undefined) | 20 | -48 | 0 | -7 | 0 | 25* | 29* | 35*
CCOc1ccccc1N=c1oc2cc(O)ccc2cc1C(=O)NCC1CCCO1 (centres undefined) | -2 | 2 | 2 | -1 | 0 | 29* | 19 | 20
CCN(CC)CCNC(=O)c1cc(-c2ccco2)nc2ccccc12 | 10 | -12 | 1 | -1 | 0 | -2 | x | x
O=C(c1ccccc1F)N1CCN(c2cccc(C(F)(F)F)c2)CC1 | -21 | -7 | -7 | 0 | 2 | 23* | 10 | 7
C[C@@H]1NC(=O)[C@H](CCCN=C(N)N)NC(=O)c2cc([N+](=O)[O-])cc(I)c2OCC[C@@H](C(=O)NC(CC(=O)O)C(N)=O)NC1=O (some centres undefined) | -14 | 8 | x | -2 | x | -3 | x | x
CC(C)(C)NC(=O)NC(=O)COC(=O)C1CCN(S(=O)(=O)c2cccs2)CC1 | x | x | -2 | x | 0 | x | x | x
O=C(NC(=S)N1CCCCC1)c1csc([N+](=O)[O-])c1 | -5 | 1 | x | -3 | 1 | -15 | x | x
CCOC(=O)c1ccccc1NC(=O)CSc1nc2ccccc2c(=O)n1CCCN1CCOCC1 | x | x | 2 | x | 0 | x | x | x
COc1cccc(-c2c(NC(=O)c3ccco3)oc3ccccc3c2=O)c1 | -16 | 12 | -2 | -6 | 0 | -5 | x | x
CC(=O)c1cccc(NC(=O)C2CCCCC2)c1 | -3 | -7 | -1 | 0 | 0 | -5 | x | x
Cc1cnc(CNC(=O)c2ccc3oc(Cc4ccc(Cl)cc4)nc3c2)cn1 | -44 | 16 | -1 | -12 | 0 | 23* | 23 | 20
CC(Nc1nc(N2CCCCC2)nc2ccccc12)c1ccccc1 (centres undefined) | 15 | -39 | -1 | -2 | 0 | 24* | 30* | 57*
CN(C(=O)c1cccc(NC(=O)Cc2cccc(NC(=O)C3CCN(C(=O)C4CCCCC4)CC3)c2)c1)C1CCC1 | x | x | -2 | x | x | x | x | x
O=C(OCC(=O)N1CCN(c2ccccc2)CC1)c1ccc(O)cc1O | -15 | -4 | 1 | 3 | 3 | 26* | 15 | 6
CCC(C)Nc1nc2c(c(=O)[nH]c(=O)n2C)n1CCCc1ccccc1 (centres undefined) | -26 | 3 | 2 | 4 | 4 | -6 | x | x
COc1ccc(NC(=O)CN(C)C(=O)c2cccc(S(=O)(=O)N3CCN(Cc4ccccc4)CC3)c2)cc1 | -16 | -18 | -1 | 1 | 0 | 35* | 31* | 46*
SMILES | DNA FID counter | NS3 helicase inh | DAGLB inhibitor | HCV core dimer | GRK2 inh | GPR7 antagonist | GPR7 antag cf | MCHR1 antagonist
O=C(Nc1ccc(Br)cc1)Nc1ccccc1F | 8 | 1 | -6 | -1 | 5 | 28* | 59* | 65*
O=c1oc2ccc(Cl)cc2nc1/C=C(\O)c1ccco1 | 6 | 11 | -1 | -1 | 6 | -14 | x | x
COc1ccc(OC)c(C(=O)COC(=O)c2cccnc2Cl)c1 | -13 | 1 | -3 | -2 | 0 | -4 | x | x
CCN(c1ccc(OC)cc1)S(=O)(=O)c1ccc(-c2cc(C)no2)s1 | -19 | -14 | -4 | 3 | 2 | 24* | 9 | 56*
Cc1cc(SCC(=O)NC(=O)NCc2ccco2)nc2ccccc12 | -16 | 13 | -2 | 22 | 0 | -9 | x | x
COCCCNC(=O)c1ccc(CS(=O)(=O)c2ccccc2OC)o1 | -6 | 4 | -2 | -7 | 37 | 0 | x | x
CCOC(=O)CNC(=S)N(CCCN1CCCCC1)Cc1cccs1 | 23 | 1 | -1 | -6 | 0 | 35* | 9 | 16
Cc1cccc(C(=O)Nc2ccc(C(=O)/C=C/c3ccncc3)cc2)c1 | -14 | -17 | 1 | 16 | 0 | 46* | 74* | 104*
CCc1cccc(CC)c1NC(=O)CN1CC(C)SC1=NC1CCCCC1 (centres undefined) | 14 | -17 | -5 | -3 | 0 | 38* | 55* | 33*
COc1ccc(OC)c(S(=O)(=O)N2CCC(C(=O)NC3CCCCCC3)CC2)c1 | -46 | 22 | -1 | 0 | 0 | 26* | -3 | 12
CC(=O)NCc1ccc(C(=O)CN2C(=O)NC3(CCCCC3C)C2=O)s1 (centres undefined) | x | x | 3 | x | x | x | x | x
O=C(COC(=O)[C@H](Cc1ccccc1)NC(=O)c1cccs1)Nc1ccccc1C(F)(F)F | -21 | 0 | -4 | 7 | 0 | 23* | 39* | 32*
COc1ccc(C#Cc2c(-c3ccccc3)n(C)c3ccccc23)cc1 | x | x | -8 | x | 1 | x | x | x
CCOC(=O)C1(CC2CCCCO2)CCN(C2CCSCC2)CC1 (centres undefined) | -5 | -7 | -1 | -3 | 5 | 25* | 37* | 23*
